In ChEMBL document CHEMBL1143397 (J Med Chem, 2009):
Calls of active or inactive are those of the source. The calls are words filed in the database; no cut-off is given here.

What was measured:
[1] = target: T1, Melatonin receptor type 1A (Homo sapiens, UniProt P48039); test: Displacement of 2-[125I]iodomelatonin from human MT1 receptor expressed in CHO cells; format: cell-based
[2] = target: T2, Melatonin receptor type 1B (Homo sapiens, UniProt P49286); test: Displacement of 2-[125I]iodomelatonin from human MT2 receptor expressed in CHO cells; format: cell-based
T2 sequence (P49286 whole entry): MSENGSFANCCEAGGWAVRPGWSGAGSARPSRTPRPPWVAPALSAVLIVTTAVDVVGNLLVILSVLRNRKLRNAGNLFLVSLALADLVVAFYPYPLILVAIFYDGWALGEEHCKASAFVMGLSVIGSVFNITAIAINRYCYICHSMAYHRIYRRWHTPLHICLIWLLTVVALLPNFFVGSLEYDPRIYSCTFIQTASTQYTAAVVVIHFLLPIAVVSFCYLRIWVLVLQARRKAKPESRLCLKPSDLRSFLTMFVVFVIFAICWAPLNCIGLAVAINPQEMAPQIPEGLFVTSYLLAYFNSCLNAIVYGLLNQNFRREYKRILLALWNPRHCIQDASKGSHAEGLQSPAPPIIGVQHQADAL

Homo sapiens = species on record: Homo sapiens; test: Selectivity ratio of Ki for human MT1 receptor to Ki for human MT2 receptor
In short: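 Whole-cell competition binding used lifted human MT1- or MT2-CHO cells with 80-100 pM 2-[125I]iodomelatonin and test compound (1 pM to 1 µM), 1 h at 25 °C, stopped with cold 50 mM Tris-HCl pH 7.4. Ki came from IC50 by Cheng-Prusoff, mean of three determinations. The ratio is Ki MT1 / Ki MT2.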

[3] = target: T1, Melatonin receptor type 1A; test: Antagonist activity at human MT1 receptor expressed in CHO cells assessed as inhibition of forskolin-stimulated cAMP formation; format: functional, cell-based
In short: (§1)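 In stable human MT1- or MT2-CHO cells replated in 24-well plates, cells were given 20 min at 37 °C in serum-free medium with 30 µM rolipram and 100 µM forskolin, plus a test compound concentration series within 10-14 to 10^-4 M. Rolipram alone gave basal and rolipram plus forskolin gave maximal accumulation. cAMP was read by EIA kit.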

[4] = target: T3, Melatonin receptor type 1B (Homo sapiens) (UniProt P49286); test: Activity at human MT2 receptor expressed in CHO cells assessed as inhibition of forskolin-stimulated cAMP formation at >10 nM; format: functional, cell-based; in short: as §1
T3 sequence (whole entry): T2 sequence (P49286 whole entry)

[5] = target: T1, Melatonin receptor type 1A; test: Activity at high-affinity binding site of human MT1 receptor expressed in CHO cells assessed as decrease in potency of melatonin to inhibit forskolin-induced cAMP accumulation at 10 to 100 nM
[6] = target: T3, Melatonin receptor type 1B (Homo sapiens); test: Activity at human MT2 receptor expressed in CHO cells assessed as increase in potency of melatonin to inhibit forskolin-induced cAMP accumulation at 100 nM; format: functional, cell-based
[7] = target: T3, Melatonin receptor type 1B (Homo sapiens); test: Activity at human MT2 receptor expressed in CHO cells assessed as increase in potency of melatonin to inhibit forskolin-induced cAMP accumulation at 10 nM; format: functional, cell-based
[8] = target: T1, Melatonin receptor type 1A; test: Activity at low-affinity binding site of human MT1 receptor expressed in CHO cells assessed as increase in potency of melatonin to inhibit forskolin-induced cAMP accumulation at 10 to 100 nM; format: functional, cell-based
[9] = target: T3, Melatonin receptor type 1B (Homo sapiens); test: Antagonist activity at human MT2 receptor expressed in CHO cells assessed as inhibition of forskolin-stimulated cAMP formation; format: functional, cell-based; in short: as §1

T1 sequence (P48039 whole entry): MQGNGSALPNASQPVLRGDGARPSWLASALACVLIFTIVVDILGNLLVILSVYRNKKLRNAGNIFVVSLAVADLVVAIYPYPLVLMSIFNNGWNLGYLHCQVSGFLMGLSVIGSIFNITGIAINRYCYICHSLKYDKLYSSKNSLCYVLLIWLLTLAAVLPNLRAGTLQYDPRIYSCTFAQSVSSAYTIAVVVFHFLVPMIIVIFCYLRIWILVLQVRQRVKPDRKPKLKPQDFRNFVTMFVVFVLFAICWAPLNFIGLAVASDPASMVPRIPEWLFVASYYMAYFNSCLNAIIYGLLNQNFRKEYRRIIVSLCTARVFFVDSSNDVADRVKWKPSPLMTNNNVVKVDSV

| SMILES | Ki ([1]; read-out: Ki) | Ki ([2]; read-out: Ki) | other results |
| --- | --- | --- | --- |
| CCC(=O)NCCc1c(CN2CCc3ccccc32)[nH]c2ccc(OC)cc12 | 38 nM | 14.5 nM |  |
| COc1ccc2[nH]c(CN3CCc4ccc([N+](=O)[O-])cc43)c(CCNC(C)=O)c2c1 | 302 nM | 26.5 nM | Ki ([1]; read-out: pKi (converted)): 309 nM |
| CCCC(=O)NCCc1c(CN2c3ccccc3CC2C)[nH]c2ccc(OC)cc12 (stereo not drawn) | 41 nM | 8 nM | Ratio Ki (Homo sapiens): 5 |
| COc1ccc2c(c1)CCN2Cc1[nH]c2ccc(OC)cc2c1CCNC(C)=O | 5.8 nM | 7.1 nM |  |
| COc1ccc2[nH]c(CN3CCc4ccccc43)c(CCNC(=O)C3CCC3)c2c1 | 1400 nM | 148 nM | Activity [3]: Active; Activity [4]: Active; Ki ([2]; read-out: pKi (converted)): 0.001 nM |
| COc1cccc(C(CCNC(C)=O)c2ccc3ccccc3c2)c1 (stereo not drawn) | 132 nM | 0.11 nM |  |
| COc1cccc(Cc2oc3ccc(OC)cc3c2CCNC(C)=O)c1 | 27 nM | 0.25 nM |  |
| COc1ccc2[nH]c(CN3CCc4cc(C)ccc43)c(CCNC(C)=O)c2c1 | 41 nM | 15 nM |  |
| COc1ccc2[nH]c(CN3c4ccccc4CC3C)c(CCNC(C)=O)c2c1 (stereo not drawn) | 148 nM | 14 nM | Ratio Ki (Homo sapiens): 11 |
| COc1ccc2c(c1)CC1Cn3c(c(CCNC(C)=O)c4cc(OC)ccc43)CN21 (stereo not drawn) |  |  | Ki ([1]; read-out: pKi (converted)): 1780 nM |
| COc1ccc2c(c1)c(CCNC(C)=O)c1n2CC2Cc3ccccc3N2C1 (stereo not drawn) |  |  | Ki ([1]; read-out: pKi (converted)): 302 nM; Ki ([2]; read-out: pKi (converted)): 60.3 nM |
| COc1ccc2[nH]c(CN3CCc4ccccc43)c(CCNC(C)=O)c2c1 | 101 nM | 1.1 nM | Activity [5]: Active; Activity [6]: Active; Ratio Ki (Homo sapiens): 91; Activity [3]: Active; Activity [7]: Active; Activity [8]: Active; Ki ([1]; read-out: pKi (converted)): 115 nM; Activity [9]: Active; Ki ([2]; read-out: pKi (converted)): 1.17 nM |
| CCC(=O)NCc1cc2c(OC)cccc2n1Cc1ccc(Cl)cc1 |  | 9 nM |  |
| COc1ccc2[nH]c(CN3CCc4cc(Br)ccc43)c(CCNC(C)=O)c2c1 | 85 nM | 30 nM |  |
| CCC(=O)NC1Cc2ccccc2C(c2ccccc2)C1 (stereo not drawn) | 59 nM | 0.46 nM |  |
| COc1ccc2c(c1)[C@@H](CCNC(=O)C1CCC1)C[C@@H](c1ccccc1)C2 | 797 nM | 0.9 nM |  |
| COc1ccc2[nH]c(CN3CCc4ccc(N)cc43)c(CCNC(C)=O)c2c1 | 108 nM | 118 nM |  |
| CCC(=O)NCC1Cc2ccccc2Cc2ccc(OC)cc21 (stereo not drawn) | 1.4 nM | 0.16 nM |  |
| COc1ccc2[nH]c(CN3CCCC3)c(CCNC(C)=O)c2c1 | 121 nM | 25 nM |  |
| COc1cccc(/C(=C/CNC(C)=O)c2ccccc2)c1 | 230 nM | 2.5 nM |  |
